The values below come from ChEMBL document CHEMBL1150294, “Synthesis of indirubin-N'-glycosides and their anti-proliferative activity against human cancer cell lines” (Bioorg Med Chem, 2008).

One test relates to MCF7. Description: Antiproliferative activity against human MCF7 cells after 96 hrs by crystal violet assay. To be noted: MCF7, 96 h. The class given is functional, cell-based. Summed up:
(§1)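 Adherent lines from DSMZ grown in RPMI 1640 with 10% FCS plus penicillin G/streptomycin. Seeded at 1000 cells/well 24 h before dosing, with an untreated plate fixed at dosing as the time-zero reference. Compounds came from DMSO series, five concentrations at 0.1% final DMSO, eight wells each. Exposure was continuous for 96 h. Cells were glutaraldehyde-fixed, stained with 0.02% crystal violet, dye eluted in 70% ethanol, OD 570 nm. Results are corrected T/C% against time-zero.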

The test system of test [1] is 5637. Description: Antiproliferative activity against human 5637 cells after 96 hrs by crystal violet assay. Conditions: Homo sapiens, 5637, 96 h. The test is classed as functional, cell-based. Summed up: as §1
Another test has as its system A-427. Description: Antiproliferative activity against human A427 cells after 96 hrs by crystal violet assay. The class given is functional, cell-based. To be noted: A-427, 96 h. Summed up: as §1
Test [2] is described as follows: Antiproliferative activity against human KYSE70 cells after 96 hrs by crystal violet assay. The test is classed as functional, cell-based. To be noted: KYSE-70, 96 h. A digest of the protocol: as §1
A short description of test [3]: Growth inhibition of human KYSE70 cells at 12.5 uM after 96 hrs by crystal violet assay. The test is classed as functional. Conditions: KYSE-70, 96 h. A digest of the protocol: as §1
For test [4], the system named is 5637. Description: Growth inhibition of human 5637 cells at 12.5 uM after 96 hrs by crystal violet assay. The class given is functional. To be noted: Homo sapiens, 5637, 96 h. Summed up:
as §1

Some results are limits rather than exact numbers.

The term IC50 denotes the concentration that inhibits the measured activity by half. A low value points to inhibition by little substance. In the case of `C[C@@H]1O[C@H](N2C(=O)/C(=C3\Nc4ccccc4C3=O)c3ccccc32)[C@H](O)[C@H](O)[C@H]1O`, the IC50 in the test with MCF7 is 0.76 µM; with 5637 [1], more than 12.5 µM; in the test on A-427, more than 12.5 µM; in test [2], more than 12.5 µM.

For `O=C1/C(=C2/C(=O)N([C@@H]3O[C@H](CO)[C@H](O)[C@H](O)[C@H]3O)c3ccccc32)Nc2ccccc21`, the IC50 in the test on MCF7 turned out to be 25.8 µM; in the test on 5637 [1], 24.9 µM; in the test on A-427, 13.2 µM; in test [2], 41.5 µM.

A word on the inhibition: it is how much of the control response was suppressed. A high value points to strong suppression. In the case of `Cc1cc(C)c2c(c1)N([C@H]1O[C@@H](C)[C@H](O)[C@@H](O)[C@H]1O)C(=O)/C2=C1\Nc2ccccc2C1=O`, the IC50 in the test on MCF7 is 6.16 µM; in the test with 5637 [1], more than 12.5 µM; in test [2], more than 12.5 µM. Moreover, the inhibition at 12.5 µM (in test [3]; in the test on 5637 [4]) was less than 20% throughout.

Turning to `C[C@@H]1O[C@H](N2C(=O)/C(=C3\Nc4ccccc4\C3=N/O)c3ccccc32)[C@H](O)[C@H](O)[C@H]1O`, the results for the IC50 (in the test on MCF7; in the test on 5637 [1]; in test [2]) were 17 µM, 15.5 µM and 15.4 µM, respectively.

Turning to `C[C@@H]1O[C@@H](N2C(=O)/C(=C3\Nc4ccccc4C3=O)c3ccccc32)[C@H](O)[C@H](O)[C@H]1O`, the IC50 in the test on MCF7 is 0.67 µM; in the test with 5637 [1] it was more than 25 µM; in the test on A-427 it was more than 25 µM; in test [2], more than 25 µM. Moreover, the inhibition at 12.5 µM (in test [3]; in the test with 5637 [4]) was less than 20% in each case.

`COc1cc([C@@H]2c3cc4c(cc3[C@@H](O[C@@H]3O[C@@H]5CO[C@@H](C)O[C@H]5[C@H](O)[C@H]3O)[C@H]3COC(=O)[C@H]23)OCO4)cc(OC)c1O` [ETOPOSIDE]: the IC50 with MCF7 amounted to 0.5 µM; in the test on 5637 [1], 0.54 µM; in the test with A-427 it was 0.13 µM; in test [2] it was 0.94 µM.

For `O=C1/C(=C2/C(=O)N([C@@H]3O[C@H](CO)[C@@H](O)[C@H](O)[C@@H]3O)c3ccccc32)Nc2ccccc21`, the IC50 with MCF7 was found to be 4.22 µM; with 5637 [1], 10.6 µM; in the test on A-427 it was 5.55 µM; in test [2], 11.8 µM.

Take `Nc1ncn([C@@H]2O[C@H](CO)[C@@H](O)[C@H]2O)c(=O)n1` [AZACITIDINE]: the IC50 in the test on MCF7 turned out to be 6.78 µM; in the test with 5637 [1], 1.73 µM; in the test with A-427 it was 0.63 µM; in test [2], 1.59 µM.

As to `O=C(O)CCCc1ccc(N(CCCl)CCCl)cc1` [CHLORAMBUCIL], the IC50 in the test on MCF7 came to 18.4 µM; in the test with 5637 [1] it was 6.55 µM; in the test on A-427, 9.5 µM; in test [2], 38.4 µM.

For the compound `O=C1/C(=C2/C(=O)N([C@@H]3O[C@H](CO)[C@@H](O)[C@H](O)[C@H]3O)c3ccccc32)Nc2ccccc21`, the IC50 is 15.7 µM in the test on MCF7, 14.4 µM with 5637 [1], 11.8 µM in the test with A-427 and 28.9 µM in test [2].

`C[C@@H]1O[C@H](N2C(=O)/C(=C3\Nc4ccc(Cl)cc4C3=O)c3ccccc32)[C@H](O)[C@H](O)[C@H]1O`: the IC50 is 7.98 µM in the test on MCF7, 8.23 µM in the test on 5637 [1] and 5.94 µM in test [2].

For the compound `C[C@@H]1O[C@@H](N2C(=O)/C(=C3\Nc4ccc(Cl)cc4C3=O)c3ccccc32)[C@H](O)[C@H](O)[C@H]1O`, the values for the IC50 (with MCF7; in the test on 5637 [1]; in test [2]) were 6.96 µM, 12.9 µM and 15.3 µM, respectively.
